Experimental data taken from ChEMBL document CHEMBL5058577, “EUbOPEN Chemogenomics Library 2 (Multiplex)” (2022).

Test system: HEK-293T
Experiment: Multiplex assay against HEK293T
Assay type: toxicity, cell-based
Conditions: human
Procedure, shortened: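 On a CQ1 microscope at 37°C and 5% CO2, live cells were imaged after compound addition. They had been stained at seeding with Hoechst33342, BioTracker Green Microtubule Cytoskeleton Dye, MitoTracker Red and Annexin V Alexa Fluor 680. CellPathfinder machine-learning gating assigned cells to Hoechst high-intensity objects or normal cells, normal cells to healthy, pyknosed or fragmented nuclei, and pyknosed cells to mitotic or apoptotic. Tubulin, mitochondrial-mass and membrane-permeability phenotypes are per cents of healthy-nucleus cells.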

[1] = 12 h, 1 µM, compound concentration 1 uM, replicate 1
[2] = 12 h, 1 µM, compound concentration 1 uM, replicate 2
[3] = 12 h, 10 µM, compound concentration 10 uM, replicate 1
[4] = 12 h, 10 µM, compound concentration 10 uM, replicate 2
[5] = 24 h, 1 µM, compound concentration 1 uM, replicate 1
[6] = 24 h, 1 µM, compound concentration 1 uM, replicate 2
[7] = 24 h, 10 µM, compound concentration 10 uM, replicate 1
[8] = 24 h, 10 µM, compound concentration 10 uM, replicate 2
[9] = 48 h, 1 µM, compound concentration 1 uM, replicate 1
[10] = 48 h, 1 µM, compound concentration 1 uM, replicate 2
[11] = 48 h, 10 µM, compound concentration 10 uM, replicate 1
[12] = 48 h, 10 µM, compound concentration 10 uM, replicate 2

For `CC(C)c1noc(N2CCC(COc3ccc(-c4ccc(S(C)(=O)=O)cc4)nc3)CC2)n1` [GSK-1292263], the “Population Apoptotic (%)” value [1] was 37%, the “Population Fragmented Nuclei (%)” value [1] was 8% and the “Population Healthy Nuclei (%)” value [1] was 78%. For the same molecule, the “Population Hoechst High Intensity Objects (%)” value [1] was 5%, the “Population Membrane Permeable-Phenotype (%)” value [1] was 0% and the “Population Mitochondria Different-Phenotype (%)” value [1] was 42%. For the same molecule, the “Population Mitotic Cells (%)” value [1] was 62%, the “Population Normal (%)” value [1] was 94% and the “Population Pyknosed Nuclei (%)” value [1] was 12%. The “Population Tubulin-Different-Phenotype (%)” value [1] was 32%, the “Total Cell Count” value [1] was 440 and the “Population Apoptotic (%)” value [2] was 25%. For the same molecule, the “Population Fragmented Nuclei (%)” value [2] was 6%, the “Population Healthy Nuclei (%)” value [2] was 86% and the “Population Hoechst High Intensity Objects (%)” value [2] was 6%. For the same molecule, the “Population Mitochondria Different-Phenotype (%)” value [2] was 53%, the “Population Mitotic Cells (%)” value [2] was 74% and the “Population Normal (%)” value [2] was 93%. For the same molecule, the “Population Pyknosed Nuclei (%)” value [2] was 7%, the “Population Tubulin-Different-Phenotype (%)” value [2] was 13% and the “Total Cell Count” value [2] was 522. For the same molecule, the “Population Apoptotic (%)” value [3] was 50%, the “Population Fragmented Nuclei (%)” value [3] was 6% and the “Population Healthy Nuclei (%)” value [3] was 71%. For the same molecule, the “Population Hoechst High Intensity Objects (%)” value [3] was 13%, the “Population Membrane Permeable-Phenotype (%)” value [3] was 0% and the “Population Mitochondria Different-Phenotype (%)” value [3] was 69%. For the same molecule, the “Population Mitotic Cells (%)” value [3] was 50%, the “Population Normal (%)” value [3] was 86% and the “Population Pyknosed Nuclei (%)” value [3] was 22%. The “Population Tubulin-Different-Phenotype (%)” value [3] was 55%, the “Total Cell Count” value [3] was 311 and the “Population Apoptotic (%)” value [4] was 43%. For the same molecule, the “Population Fragmented Nuclei (%)” value [4] was 7%, the “Population Healthy Nuclei (%)” value [4] was 78% and the “Population Hoechst High Intensity Objects (%)” value [4] was 16%. For the same molecule, the “Population Mitochondria Different-Phenotype (%)” value [4] was 77%, the “Population Mitotic Cells (%)” value [4] was 56% and the “Population Normal (%)” value [4] was 83%. For the same molecule, the “Population Pyknosed Nuclei (%)” value [4] was 13%, the “Population Tubulin-Different-Phenotype (%)” value [4] was 40% and the “Total Cell Count” value [4] was 279. For the same molecule, the “Population Apoptotic (%)” value [5] was 23%, the “Population Fragmented Nuclei (%)” value [5] was 8% and the “Population Healthy Nuclei (%)” value [5] was 78%. The “Population Hoechst High Intensity Objects (%)” value [5] was 5%, the “Population Membrane Permeable-Phenotype (%)” value [5] was 0% and the “Population Mitochondria Different-Phenotype (%)” value [5] was 27%. For the same molecule, the “Population Mitotic Cells (%)” value [5] was 76%, the “Population Normal (%)” value [5] was 94% and the “Population Pyknosed Nuclei (%)” value [5] was 12%. For the same molecule, the “Population Tubulin-Different-Phenotype (%)” value [5] was 25%, the “Total Cell Count” value [5] was 545 and the “Population Apoptotic (%)” value [6] was 25%. The “Population Fragmented Nuclei (%)” value [6] was 7%, the “Population Healthy Nuclei (%)” value [6] was 82% and the “Population Hoechst High Intensity Objects (%)” value [6] was 3%. The “Population Mitochondria Different-Phenotype (%)” value [6] was 29%, the “Population Mitotic Cells (%)” value [6] was 74% and the “Population Normal (%)” value [6] was 96%. For the same molecule, the “Population Pyknosed Nuclei (%)” value [6] was 9%, the “Population Tubulin-Different-Phenotype (%)” value [6] was 9% and the “Total Cell Count” value [6] was 608. For the same molecule, the “Population Apoptotic (%)” value [7] was 64%, the “Population Fragmented Nuclei (%)” value [7] was 8% and the “Population Healthy Nuclei (%)” value [7] was 79%. For the same molecule, the “Population Hoechst High Intensity Objects (%)” value [7] was 8%, the “Population Membrane Permeable-Phenotype (%)” value [7] was 0% and the “Population Mitochondria Different-Phenotype (%)” value [7] was 58%. The “Population Mitotic Cells (%)” value [7] was 35%, the “Population Normal (%)” value [7] was 91% and the “Population Pyknosed Nuclei (%)” value [7] was 12%. For the same molecule, the “Population Tubulin-Different-Phenotype (%)” value [7] was 49%, the “Total Cell Count” value [7] was 384 and the “Population Apoptotic (%)” value [8] was 46%. For the same molecule, the “Population Fragmented Nuclei (%)” value [8] was 11%, the “Population Healthy Nuclei (%)” value [8] was 74% and the “Population Hoechst High Intensity Objects (%)” value [8] was 10%. For the same molecule, the “Population Mitochondria Different-Phenotype (%)” value [8] was 59%, the “Population Mitotic Cells (%)” value [8] was 53% and the “Population Normal (%)” value [8] was 89%. For the same molecule, the “Population Pyknosed Nuclei (%)” value [8] was 13%, the “Population Tubulin-Different-Phenotype (%)” value [8] was 28% and the “Total Cell Count” value [8] was 354. For the same molecule, the “Population Apoptotic (%)” value [9] was 22%, the “Population Fragmented Nuclei (%)” value [9] was 10% and the “Population Healthy Nuclei (%)” value [9] was 81%. The “Population Hoechst High Intensity Objects (%)” value [9] was 3%, the “Population Membrane Permeable-Phenotype (%)” value [9] was 1% and the “Population Mitochondria Different-Phenotype (%)” value [9] was 23%. For the same molecule, the “Population Mitotic Cells (%)” value [9] was 77%, the “Population Normal (%)” value [9] was 96% and the “Population Pyknosed Nuclei (%)” value [9] was 8%. The “Population Tubulin-Different-Phenotype (%)” value [9] was 14%, the “Total Cell Count” value [9] was 865 and the “Population Apoptotic (%)” value [10] was 23%. The “Population Healthy Nuclei (%)” value [10] was 83%, the “Population Hoechst High Intensity Objects (%)” value [10] was 1% and the “Population Mitochondria Different-Phenotype (%)” value [10] was 14%. For the same molecule, the “Population Mitotic Cells (%)” value [10] was 76%, the “Population Normal (%)” value [10] was 98% and the “Population Pyknosed Nuclei (%)” value [10] was 5%. The “Population Tubulin-Different-Phenotype (%)” value [10] was 10%, the “Total Cell Count” value [10] was 882 and the “Population Apoptotic (%)” value [11] was 32%. The “Population Fragmented Nuclei (%)” value [11] was 10%, the “Population Healthy Nuclei (%)” value [11] was 79% and the “Population Hoechst High Intensity Objects (%)” value [11] was 10%. For the same molecule, the “Population Membrane Permeable-Phenotype (%)” value [11] was 0%, the “Population Mitochondria Different-Phenotype (%)” value [11] was 50% and the “Population Mitotic Cells (%)” value [11] was 67%. For the same molecule, the “Population Normal (%)” value [11] was 89%, the “Population Pyknosed Nuclei (%)” value [11] was 9% and the “Population Tubulin-Different-Phenotype (%)” value [11] was 28%. For the same molecule, the “Total Cell Count” value [11] was 506, the “Population Apoptotic (%)” value [12] was 30% and the “Population Fragmented Nuclei (%)” value [12] was 13%. For the same molecule, the “Population Healthy Nuclei (%)” value [12] was 78%, the “Population Hoechst High Intensity Objects (%)” value [12] was 5% and the “Population Mitochondria Different-Phenotype (%)” value [12] was 37%. For the same molecule, the “Population Mitotic Cells (%)” value [12] was 69%, the “Population Normal (%)” value [12] was 94% and the “Population Pyknosed Nuclei (%)” value [12] was 8%. For the same molecule, the “Population Tubulin-Different-Phenotype (%)” value [12] was 18% and the “Total Cell Count” value [12] was 595.
